The EternaBench riboswitch data

Tested on: MS2 coat protein
Assay: apparent Kd, MS2 coat protein; higher = weaker binding; RNA-MaP array; FMN 200 µM where present
Summary of the method: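 The titrant was SNAP-549-labelled MS2 coat protein, run from 0.7 or 1.5 nM in doubling steps to 3 µM. It was applied to designs transcribed by stalled E. coli RNA polymerase on Illumina sequencing-chip clusters, without ligand first and then with constant ligand, in 100 mM Tris-HCl pH 7.5, 80 mM KCl, 4 mM MgCl2, BSA, DTT, yeast tRNA and Tween-20. The apparent Kd is the median of filtered per-cluster binding-curve fits, with green signal normalised to red-channel RNA signal and control-cluster median Fmax.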

[1] = designed as: ON switch for flavin mononucleotide, no ligand
[2] = ligand present: flavin mononucleotide, designed as: ON switch for flavin mononucleotide
[3] = designed as: OFF switch for flavin mononucleotide, no ligand
[4] = ligand present: flavin mononucleotide, designed as: OFF switch for flavin mononucleotide

| Sequence | apparent Kd [1] [nM] | apparent Kd [2] [nM] | apparent Kd [3] [nM] | apparent Kd [4] [nM] |
| --- | --- | --- | --- | --- |
| UUGGACGUCGUAGGAUAUGUAGGAUAUUCCUACAUGAGGAUCACCCAUGUUGACAUGGACGAAGGACAGAAGGACGAUGUCCAU | 479 | 134 | – | – |
| UUUCCCUGGCAAGGAUAUCCUGUGCGGUUCCGGCUCGUGUCUGUUACAUGAGGAUCACCCAUGUGGGAGAAGGUGCCUGUGGCU | – | – | 53.2 | 232 |
| UUGGACGUCGUAGGAUAUGUAGGAUAUUCCUACAUGAGGAUCACCCAUGUUGACAUGGAAGAAGGACAGAUGGACGAUGUCCAU | 298 | 6.98 | – | – |
| AAUUAUUGAUGAGGAUAUUGUGGUGAAACACCACAAGAAGGCAUUAUACACAUGAGGAUCACCCAUGUGAGCCUGAUGCAUAUA | – | – | 17.3 | 28.9 |
| CGUAACUGCAUAGGAUAUUGAUACAUGAGGAUCACCCAUGUUUUUCGGAUUAUAUAUCUACUUAGCAAGAAGGAUGGAGUUACG | 7.09 | 5.15 | – | – |
| AGAUUUUUUACAGGAUAUGUUAGUUUACAGUUGAUUGGUUAUUACAUUAUGACAGAAGGGUAGAACAUGAGGAUCACCCAUGUA | 374 | 174 | – | – |
| UGAUAGGACAGAGGAUAUACGUGCUAGAGAUACUAGCAAAAUUUCCUAACAUGAGGAUCACCCAUGUAGAAGGCUGUCCUAUCU | – | – | 6.73 | 14.2 |
| GCACUUAUAUUUGAACCGAUUCGAACAUGAGGAUCACCCAUGUAGGAUAUGCUAAAAGUUGUGAUGCAGAAGGACAUUAAGUGC | – | – | 5.44 | 6.74 |
| CAACUGGCACAGAAGGGUGACAUGAGGAUCACCCAUGUAGCGUGGCACUCAGGAGGAGCCACGCCACAGGAUAUGUGCGGGCAC | 42.3 | 78.4 | – | – |
| ACGAAACAUGAGGAUCACCCAUGUGCUUAAAGUGUAGGAUAUGGGAUAGCCUAGGUAGUCUCAGAAGGGCACCAAU | 45.1 | 22.5 | – | – |
| GCUAAGGGAGGAUAUACAUGAGGAUCACCCAUGUAGUCGCUGCGUUUCAUUAUCCAAGGUAGAAGGCCCAAAAU | – | – | 25.4 | 36 |
| CCCUCGGGAGGAUAUGGGUGUUUUUACAUGAGGAUCACCCAUGUGGAGUAACAUGUGGGUCCAGAAGGCCCAAGGG | – | – | 1400 | 663 |
| UAGGACGAACAGUGCCGUGGAACGAAGGAUAUACAGGGACGUCGGCUCACAUGAGGAUCACCCAUGUAGAAGGUCGACACGCGC | – | – | 8.91 | 48.3 |
| UAAAUUUUAUGAUAUUAUGACAGUAGAAGGCUAUACAUGUUGAUACAUGAGGAUCACCCAUGUAUAGAGGAUAUAUACAAUUAU | – | – | 1050 | 315 |
| UUUACGGGAGGAUAUACAUGAGGAUCACCCAUGUAACGGUGUGUAAUAUAUAUUGCGUGUAGAAGGUUUGUGGG | – | – | 79.3 | 78.6 |
| GCGGCUAAUGCAGGAUAUCGGCGCGUGUAGCGCCGAGAAGGGCACAUGAGGAUCACCCAUGUGAUCAAUCAAUGUUAAUGCCGC | – | – | 8.68 | 45.6 |
| AUCCUACAUGAGGAUCACCCAUGUGACGCCUCAAUAGGAUAUGCGUGUGCCUUGGCGCAUGCAGAAGGAUUGAAGC | 285 | 48.1 | – | – |
| AAGUAGGUAGGAUAUACAUGGAUAUACAUUCAUGUGGACCUACAUGAGGAUCACCCAUGUAGAAGGACCUACAA | – | – | 34.8 | 64.2 |
| UUAUUUAUACAAGGAUAUCAAUUAUAUACAAUUCCUACAUGAGGAUCACCCAUGUUUUAUUUUUUUGAGAAGGUGUAUUGUCUG | 30.1 | 32.8 | – | – |
| CUUUUGUGAGGAUAUUAGUAGUUUAUAAUUGGUGUUAUUACUGAGAAGGCACAUGAGGAUCACCCAUGUACAAC | – | – | 47.9 | 181 |
| AAAGCAACAUGAGGAUCACCCAUGUAGGAUAUCGCUAUUGUAAUCAUGAAACAUGAUUACAAUAGCGAGAAGGACAUAUGCUGG | – | – | 21.7 | 23.3 |
| AUAGAAGACUAGAAGGAUUUAGUUGUAUAUUGUCGAGGUAUAUAAUUAGGUAGGAUAUGGGACAUGAGGAUCACCCAUGUUUUG | 28.2 | 15.4 | – | – |
| UAUACUAGAUAGGAUAUACUUUAUUUUUUUUUCGUAGAAGGAUCUACAUGAGGAUCACCCAUGUUAACAGCAGU | – | – | 74.1 | 53.9 |
| UGCGCUGAGGGAGGAUAUGACAUGAGGAUCACCCAUGUGAUAGGUUUCUUGUCAGAAGGCCCGCAUGUACCAAAUUAGGUUUGU | – | – | 94 | 126 |
| UAGUAUAAGGGCAUUAAACAUGAGGAUCACCCAUGUACGAUAGAGGAUAUGCAUUUCAGUUGAGAGUAGAAGGUUAGAGAAUUG | – | – | 37.2 | 43.4 |
| AGCGUGUGAGGAUAUGCGGACUCCGGUAAAUCUGGAGUCCAGUAGAAGGCACAUGAGGAUCACCCAUGUGAGAU | – | – | 35.8 | 124 |
| AUCAUUCGUGUAGGAUAUGCGUGGCGAAGCUAUGCAGAAGGACAUGAGGAUCACCCAUGUCUUUCUGUCUGUGUACAGACAGGA | – | – | 22.2 | 94.8 |
| UAGAAUCGAGGAUAUACAUGAGGAUCACCCAUGUGUGGCCAUACUGUGUGGUCGUCAGGUAGAAGGCGAUUAUA | – | – | 72.3 | 22.6 |

| Sequence | apparent Kd [1] [nM] | apparent Kd [2] [nM] | apparent Kd [3] [nM] | apparent Kd [4] [nM] |
| --- | --- | --- | --- | --- |
| AAUAUAUUAAGUGAGGAUAUCAUAGAAAAAACAUGAGGAUCACCCAUGUGGGAAACCUGGUCGGGUGAGAAGGCACUUAAUAUAU | 992 | 88.4 | – | – |
| UUUUCUUUUGUGAGGAUAUACUUGUUUUUUUUUUUGUAGAAGGCACAUGAGGAUCACCCAUGUACUCUUUCCUG | – | – | 19.7 | 22.6 |
| UUUACAUGAGGAUCACCCAUGUUAAAAUAAUUAAUUAUAAGUGAGGAUAUAUAAUUUAUAAAAUUGUAGAAGGCACUGGGUAUU | 17.4 | 21.1 | – | – |
| GUUUGUUUUUAGAAGGUGCCGGCGAGAGCCGCAACAUGAGGAUCACCCAUGUGUCGGUGACGACGCAAGGAUAUGGAGGUGGAU | 127 | 77.8 | – | – |
| GUGCCUUGGGAGAAGGUUAUGUGCAAAGCAUUUAAAGGAUAUUCAUACCGGAAACGGACAUGAGGAUCACCCAUGUGGCACAAA | 621 | 150 | – | – |
| ACAAUAGUAUCACAUGUAUUACAUGAGGAUCACCCAUGUAACUAGGAUAUGUUUUAGAAUUUACAACAGAAGGAGUUAUUAUGU | – | – | 8.48 | 14.1 |
| GUGCCUUGGGAGAAGGUUAUAUGCAAAGCAUUUAAAGGAUAUUCAUACCGGAAACGGACAUGAGGAUCACCCAUGUGGCACAAA | 1280 | 128 | – | – |
| GCAGGUUAAGUAAGGAUAUACCUCUGGAAACAGAGGUAGAAGGUACAUGAGGAUCACCCAUGUUUCUCUUCUGC | – | – | 17.3 | 45.7 |
| UAUGGUUAAGUCAGGAUAUACGUGCAGUUAUCUGAGUAGAAGGGACAUGAGGAUCACCCAUGUAUGGUAGUGUU | – | – | 75.3 | 86.4 |
| CCUAAGGAGGCAGGAUAUAGUGUGGUGGCCGGGCUCCCACGGCGAGCGGCACUAGAAGGGUCGCUACAUGAGGAUCACCCAUGU | 25 | 17.3 | – | – |
| UCACCUGCCGAGGAUAUGAACGUAUUGAAUUGAUUAGAAGGCGGCACAUGAGGAUCACCCAUGUCACUGCACGC | – | – | 11.7 | 11.5 |
| AGCUAUUAAUCAGGAUAUAGGGACAUGAGGAUCACCCAUGUGUACAUGAUAAAAUGUGAUCACGUCUAGAAGGGAUUACUAACA | 77 | 79.8 | – | – |
| UUGUUGUAUGUAGGAUAUGCAUAUUGUUAUUAUGCAGAAGGACAUGAGGAUCACCCAUGUAUGUUAUUAUUAUGUGUUAUGUGU | – | – | 39.3 | 63.9 |
| GCCAUCGCAUGAGGAUAUGCUCCCGUUUCGGGAGCAGAAGGCAUGUCAUAAGACAUGAGGAUCACCCAUGUAGUUAAGAUGGCA | 723 | 32.5 | – | – |
| GGUACUCAAAGAGUACCAAUACGAACAUGAGGAUCACCCAUGUAGGAUAUGCUACUCAAAGAGUAGCAGAAGGACAUGUACCUA | – | – | 17.5 | 99.2 |
| AAUAUAAGAGCUGGACUCUAAAGAACAUGAGGAUCACCCAUGUAGGAUAUCAGCACGAUAAGUGCUGAGAAGGACAACCAGCUC | – | – | 14.1 | 14.6 |
| AACAUGUCAGGAUAUGCAAAAGGAGACUGACACGCGAGUGAGCAGAAGGGACAUGAGGAUCACCCAUGUUCAAA | – | – | 18.3 | 16 |
| AAGCAACAUGAGGAUCACCCAUGUAGCAGGGUCAGAGGAUAUUUGAGCUUGGCGAGGGUUAAAGAAGGUUGAUAUC | 38.8 | 43.6 | – | – |
| GGGUACAUCGGAGGAUAUCAUGUAAAUACAUGAGGAUCACCCAUGUCGGUGGAGACAUCGGAGAUUGAGAAGGCCGAUGUACCG | – | 12.7 | – | – |
| CUAUUGGUAACAGGAUAUAUGAGUCCUACAUGAGGAUCACCCAUGUAGGUGAUCAAACAUGAUUAGUAGAAGGGUUACCAAUAG | 40.9 | 8.8 | – | – |
| GCAGGACAUGAGGAUCACCCAUGUUCAAAAUAUAGAGGAUAUGGAUACGGUAUAUCCGAACCAGAAGGCUACCUGC | 14.6 | 14 | – | – |
| AUUAUUUUGUAGAAGGACGACUAUUAAUAUAUCGUAGGAUAUACUAUUUACAUGAGGAUCACCCAUGUUUAAAUGGAACAAUGU | – | – | 4.99 | 6.23 |
| CUUUCGUGAGGAUAUGUGGCUUCGAUCGUGAGAUCGAGAAAACAGAAGGCACAUGAGGAUCACCCAUGUUCCUC | – | – | 41 | 515 |
| UACAUGAGGAUCACCCAUGUUUUGUCGUGUAUGGUAUUUAUCUAGGAUAUCAAUUUGUUAAUUUAUGAGAAGGAGAAUAUUAAU | – | – | 35.3 | 38.3 |
| UCAGGCUUCGAGAAGGACAUGAGGAUCACCCAUGUUAACAUGUAGCAGCCGUGAGGCUGCAUCAUGUAGGAUAUCGGAGUCUGC | – | – | 6.07 | 7.07 |
| AUAAUGGUAGGAUAUACAUGGAUAUACAUUCAUGUGGACCUACAUGAGGAUCACCCAUGUAGAAGGACCAUGAA | – | – | 33.9 | 28.6 |
| AGAAACUACGAGAAGGACAUGUGGUAAAACGCAAACAUGAGGAUCACCCAUGUAGGAUAUCGUAGUUUCAGGAUCGUGAGAUCA | – | – | 589 | 26.9 |
